Assay results: ChEMBL document CHEMBL1649125, “Efficacy of the novel diamidine compound 2,5-Bis(4-amidinophenyl)- furan-bis-O-Methlylamidoxime (Pafuramidine, DB289) against Trypanosoma brucei rhodesiense infection in vervet monkeys after oral administration” (2009)
Active and inactive are the calls of the source. The rule behind the calls is not given here.

Assays:
[1] = test system: Trypanosoma brucei rhodesiense; experiment: Antitrypanosomal activity against Trypanosoma brucei rhodesiense infected in vervet monkey assessed as change in packed cell volume at 1 mg/kg, po administered on day 7 post infection for 5 days; format: functional
Method in brief: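 Packed cell volume change is given as percent of the mean preinfection PCV in 3 monkeys. It was recorded at day 0 p.t., day 28 p.t. and end point, after 5 daily oral gavage doses starting day 7 p.i.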

[2] = test system: Trypanosoma brucei rhodesiense; experiment: Antitrypanosomal activity against Trypanosoma brucei rhodesiense infected in vervet monkey 484 assessed as time to detect parasitemia in wet films of blood at 1 mg/kg, po administered on day 7 post infection for 5 days by hematocrit centrifugation technique; format: functional
Method in brief: (§1)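 Parasitemia was monitored from 3 days p.i. in ear-prick or inguinal venous blood. Methods were wet-film microscopy (detection limit 10^5 trypanosomes/ml) and hematocrit centrifugation technique (detection limit 10^3 trypanosomes/ml). Drug was given once daily by oral gavage: 5 days from day 7 p.i., or 10 days from day 28 p.i.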

[3] = test system: Trypanosoma brucei rhodesiense; experiment: Antitrypanosomal activity against Trypanosoma brucei rhodesiense infected in vervet monkey 482 assessed as time to detect CSF parasitosis at 3 mg/kg, po administered on day 7 post infection for 5 days measured after 14 to 21 days by microscopy; format: functional
Method in brief: (§2)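 Trypanosomes and white cells in free-flowing CSF were counted by hemocytometer. Negative CSF was centrifuged and re-examined. Samples still negative were inoculated at 0.2 ml intraperitoneally into two mice each. Drug was given once daily by oral gavage: 5 days from day 7 p.i., or 10 days from day 28 p.i.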

[4] = test system: Trypanosoma brucei rhodesiense; experiment: Antitrypanosomal activity against Trypanosoma brucei rhodesiense infected in vervet monkey 483 assessed as time to detect parasitemia in wet films of blood at 3 mg/kg, po administered on day 7 post infection for 5 days by hematocrit centrifugation technique; format: functional; method in brief: as §1
[5] = test system: Trypanosoma brucei rhodesiense; experiment: Antitrypanosomal activity against Trypanosoma brucei rhodesiense infected in vervet monkey assessed as body weight change at 10 mg/kg, po administered on day 28 post infection for 10 days; format: functional
Method in brief: (§3)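 Body weight change is given as percent of the mean preinfection weight (n=3 per group). It was recorded at day 0 p.t., day 28 p.t. and end point. Oral gavage was once daily: 5 days from day 7 p.i., or 10 days from day 28 p.i.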

[6] = test system: Trypanosoma brucei rhodesiense; experiment: Antitrypanosomal activity against Trypanosoma brucei rhodesiense infected in vervet monkey 463 assessed as time to detect parasitemia at 1 mg/kg, po administered on day 7 post infection for 5 days; format: functional; method in brief: as §1
[7] = test system: Trypanosoma brucei rhodesiense; experiment: Antitrypanosomal activity against Trypanosoma brucei rhodesiense infected in vervet monkey assessed as body weight change at 10 mg/kg, po administered on day 14 post infection for 5 days; format: functional
[8] = test system: Trypanosoma brucei rhodesiense; experiment: Antitrypanosomal activity against Trypanosoma brucei rhodesiense infected in vervet monkey assessed as body weight change at 10 mg/kg, po administered on day 14 post infection for 5 days measured on day 28 post treatment; format: functional
[9] = test system: Trypanosoma brucei rhodesiense; experiment: Antitrypanosomal activity against Trypanosoma brucei rhodesiense infected in vervet monkey assessed as change in packed cell volume at 3 mg/kg, po administered on day 7 post infection for 5 days; format: functional
Method in brief: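 Vervet monkeys, three per group, were infected intravenously with T. b. rhodesiense KETRI 2537. From day 7 p.i., a drug suspension was given by oral gavage once daily for 5 consecutive days. Packed cell volume was expressed as % change from the group's mean preinfection value. PCV was read at day 0 p.t., day 28 p.t. and endpoint, with follow-up to 180 days p.t.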

[10] = test system: Trypanosoma brucei rhodesiense; experiment: Antitrypanosomal activity against Trypanosoma brucei rhodesiense infected in vervet monkey 483 assessed as time to detect parasitemia at 3 mg/kg, po administered on day 7 post infection for 5 days; format: functional; method in brief: as §1
[11] = test system: Trypanosoma brucei rhodesiense; experiment: Antitrypanosomal activity against Trypanosoma brucei rhodesiense infected in vervet monkey 490 assessed as time to detect CSF parasitosis at 10 mg/kg, po administered on day 28 post infection for 10 days measured after 14 to 21 days by microscopy; format: functional; method in brief: as §2
[12] = test system: Trypanosoma brucei rhodesiense; experiment: Antitrypanosomal activity against Trypanosoma brucei rhodesiense infected in vervet monkey assessed as body weight change at 10 mg/kg, po administered on day 28 post infection for 10 days measured on day 28 post treatment; format: functional; method in brief: as §3
[13] = test system: Trypanosoma brucei rhodesiense; experiment: Antimicrobial activity against Trypanosoma brucei rhodesiense infected in vervet monkeys assessed as cure from infection at 3 mg/kg, po administered on day 7 post infection for 5 days; format: functional, organism-based; parameters: dose 3 mg/kg
Method in brief: (§4)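 Vervet monkeys (n=3 per group), infected with T. b. rhodesiense KETRI 2537. Dosed by oral gavage with a suspension once daily for 5 consecutive days from day 7 p.i. Cure meant no trypanosomes over 180 days p.t. in blood (wet film, HCT) or CSF (hemocytometer, centrifugation), with mouse subinoculation of negative samples.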

[14] = test system: Trypanosoma brucei rhodesiense; experiment: Antitrypanosomal activity against Trypanosoma brucei rhodesiense infected in vervet monkey 463 assessed as time to detect CSF parasitosis at 1 mg/kg, po administered on day 7 post infection for 5 days measured after 7 to 14 days; format: functional, organism-based; parameters: dose 1 mg/kg; method in brief: as §2
[15] = test system: Trypanosoma brucei rhodesiense; experiment: Antitrypanosomal activity against Trypanosoma brucei rhodesiense infected in vervet monkey 478 assessed as cure from infection at 10 mg/kg, po administered on day 14 post infection for 5 days
[16] = test system: Trypanosoma brucei rhodesiense; experiment: Antitrypanosomal activity against Trypanosoma brucei rhodesiense infected in vervet monkey 463 assessed as time to detect parasitemia in wet films of blood at 1 mg/kg, po administered on day 7 post infection for 5 days by hematocrit centrifugation technique; format: functional; method in brief: as §1
[17] = test system: Trypanosoma brucei rhodesiense; experiment: Antitrypanosomal activity against Trypanosoma brucei rhodesiense infected in vervet monkey 411 assessed as cure from infection at 3 mg/kg, po administered on day 7 post infection for 5 days; format: functional, organism-based; parameters: dose 3 mg/kg; method in brief: as §4
[18] = test system: Trypanosoma brucei rhodesiense; experiment: Antitrypanosomal activity against Trypanosoma brucei rhodesiense infected in vervet monkey assessed as body weight change at 1 mg/kg, po administered on day 7 post infection for 5 days measured on day 28 post treatment; format: functional; settings: in the assay text read “day 1 post treatment” for “day 28 post treatment”; method in brief: as §3
[19] = test system: Trypanosoma brucei rhodesiense; experiment: Antitrypanosomal activity against Trypanosoma brucei rhodesiense infected in vervet monkey 501 assessed as time to detect parasitemia in wet films of blood at 10 mg/kg, po administered on day 28 post infection for 10 days by hematocrit centrifugation technique; format: functional; method in brief: as §1
[20] = test system: Trypanosoma brucei rhodesiense; experiment: Antitrypanosomal activity against Trypanosoma brucei rhodesiense infected in vervet monkey assessed as change in packed cell volume at 10 mg/kg, po administered on day 14 post infection for 5 days; format: functional
[21] = test system: Trypanosoma brucei rhodesiense; experiment: Antimicrobial activity against Trypanosoma brucei rhodesiense infected in vervet monkeys assessed as cure from infection at 10 mg/kg, po administered on day 7 post infection for 5 days; format: functional, organism-based; parameters: dose 10 mg/kg; method in brief: as §4
[22] = test system: Trypanosoma brucei rhodesiense; experiment: Antitrypanosomal activity against Trypanosoma brucei rhodesiense infected in vervet monkey 485 assessed as time to detect parasitemia in wet films of blood at 1 mg/kg, po administered on day 7 post infection for 5 days by hematocrit centrifugation technique; format: functional; method in brief: as §1
[23] = test system: Trypanosoma brucei rhodesiense; experiment: Antitrypanosomal activity against Trypanosoma brucei rhodesiense infected in vervet monkey assessed as body weight change at 10 mg/kg, po administered on day 7 post infection for 5 days measured on day 28 post treatment; format: functional; method in brief: as §3
[24] = test system: Trypanosoma brucei rhodesiense; experiment: Antitrypanosomal activity against Trypanosoma brucei rhodesiense infected in vervet monkey assessed as body weight change at 10 mg/kg, po administered on day 7 post infection for 5 days; format: functional; method in brief: as §3
[25] = test system: Trypanosoma brucei rhodesiense; experiment: Antitrypanosomal activity against Trypanosoma brucei rhodesiense infected in vervet monkey 484 assessed as time to detect CSF parasitosis at 1 mg/kg, po administered on day 7 post infection for 5 days measured after 14 to 21 days by microscopy; format: functional; method in brief: as §2

CONC(=N)c1ccc(-c2ccc(-c3ccc(C(=N)NOC)cc3)o2)cc1 [PAFURAMIDINE]
Activity [1]: -4.3%
Time [2]: 4 days
Time [3]: 21 days
Time [4]: 66 days
Activity [5]: -10.5%
Time [6]: 7 days
Activity [7]: -4.2%
Activity [8]: -5.2%
Activity [9]: -9.4%
Time [10]: 69 days
Time [11]: 42 days
Activity [12]: -8.1%
Activity [13]: Active
Time [14]: inactive
Time [15]: Active
Time [16]: 9 days
Time [17]: Active
Activity [18]: -2.1%
Time [19]: 73 days
Activity [20]: -25.8%
Activity [21]: Active
Time [22]: 3 days
Activity [23]: 0%
Activity [24]: -6.3%
Time [25]: 14 days
